Series [1] has as its system Jurkat-shBak cells. As to the kind of experiment: PS exposure. The following applies: 24 h. Format: cell-based, human. The method, boiled down:
(§1)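 Jurkat cells with Bak knocked down by RNA interference, and empty-vector controls (CN), were exposed to test compound for 24 h; cisplatin at 25 μM served as reference. Samples were diluted to 1 ml and read by flow cytometry.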

The test system of series [2] is Jurkat-CN cells. As to the kind of experiment: PS exposure. Format: cell-based, human. The following applies: 24 h. The method, boiled down: as §1
For series [3], the system named is Jurkat cells. As to the kind of experiment: Cytotoxicity, cell death by annexinV-PE labeling and flow cytometry, 24 h. Format: cell-based, human. The method, boiled down: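 Jurkat (clone E6.1) in RPMI 1640 with 5% FCS, L-glutamine and penicillin/streptomycin, seeded at 3×10⁵ cells/ml. Cells were exposed to a range of test compound concentrations for 24 h. Fluorescent cells were counted by flow cytometry. Values are mean ± SD of three independent experiments.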
(A flow cytometer gives signals particle by particle.)

For series [4] the following is noted: cited from earlier work.
Another series concerns PBMC from healthy donors. Briefly: Cytotoxicity, cell death by annexinV-PE labeling and flow cytometry, 24 h. Format: cell-based, human. The following applies: 25 μM. The method, boiled down: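 PBMC came from healthy donors, were freshly isolated by Ficoll-Paque density centrifugation and kept in complete RPMI 1640 medium. They were exposed to a range of test compound concentrations for 24 h. Positive cells were quantified by flow cytometry. Values are mean ± SD of three independent experiments.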

Series [5] relates to Jurkat cells. As to the kind of experiment: Protection by antioxidants. Format: cell-based, human. The following applies: 24 h, superoxide scavenger MnTBAP. The method, boiled down:
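Jurkat cells were cultured for 24 h with test compound alone or together with MnTBAP (superoxide anion scavenger), glutathione or N-acetylcysteine. Collapse of mitochondrial transmembrane potential was measured at the end by flow cytometry. Values are mean ± SD of 4 independent experiments.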

Series [6] relates to Jurkat-shBak cells. As to the kind of experiment: Necrotic versus apoptotic cell death, Trypan blue staining and morphology. The following applies: 24 h. It counts as cell-based, human.
Series [7] has as its system Jurkat cells. As to the kind of experiment: Growing potential after removal of compounds and NAC, Trypan blue counting. The following applies: 24h treatment with compound alone, viable cells 24 h and 48 h after removal. It counts as cell-based, human. The method, boiled down: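 Jurkat cells were treated with test compound, with or without NAC, for 24 h. They were then washed and transferred to fresh medium. Total cell number and viability were measured 24 and 48 h after removal of compound and NAC, by Trypan blue staining and counting in a Neubauer haemocytometer. Values are mean ± SD of three independent experiments.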

The test system of series [8] is Jurkat-CN cells. Briefly: Necrotic versus apoptotic cell death, Trypan blue staining and morphology. The following applies: control Jurkat cells, 24 h. Format: cell-based, human. The method, boiled down: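 Jurkat-CN (empty-vector) and Jurkat-shBak cells were treated with test compound or cisplatin for 24 h, then stained with Trypan blue. Stained cells were scored as necrotic. Unstained cells showing blebbing and/or chromatin condensation were scored as apoptotic. Values are mean ± SD of three independent experiments.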

In the case of `N.N.[Cl][Pt][Cl]` [cisplatin, reference compound], in the series with Jurkat-shBak cells [1], the “sensitivity of Jurkat-shBak cells, in words” value was “completely resistant”. The death of cells entry in the series with Jurkat-CN cells [2] (25 μM, Jurkat control (CN) cells) is “around 60%”.

Consider “[Au{κ^2-C,N-C6H4(PPh2=N(C6H5)-2}(P{Cp(m-C6H4-SO3Na)2} 3)Cl]PF6 [compound 3]”, for which the concentration for half-maximal inhibition (IC50) (commonly the concentration needed to halve the response being measured) in the series on Jurkat cells [3] is 16.1 µM. In the series with Jurkat cells [3] (25 μM), the killing of cells was found to be 96%. The “time stable in solution” value in [4] was ≤ 24 h. In the series with PBMC from healthy donors, this compound yielded a dead cells of 33.5%. The “protection from toxicity by MnTBAP” value in the series with Jurkat cells [5] is reported as “almost completely protected”. For the same compound, the “type of cell death (necrosis versus apoptosis)” value in the series on Jurkat-shBak cells [6] is “both apoptotic and necrotic cell death were prevented”; with Jurkat-CN cells [8], “necrosis and apoptosis at similar levels”. Further, the “sensitivity of Jurkat-shBak cells, in words” value with Jurkat-shBak cells [1] was “almost completely resistant”. Moreover, in the series on Jurkat cells [7], the “growing potential after transfer to fresh medium” value was “A fraction of cells”. Moreover, the “cells bound annexin V-PE” value in the series on Jurkat-CN cells [2] (10 μM, control Jurkat cells) was “around 50%”.
